{"source": "ChEMBL document CHEMBL3352597", "about": "“Heck products of parthenolide and melampomagnolide-B as anticancer modulators that modify cell cycle progression” (Eur J Med Chem, 2014)", "key": {"Oocyte [1]": {"test_system": "Oocyte", "assay": "Induction of immature stage VI Xenopus oocyte maturation assessed as stimulation of progesterone-mediated maturation measured as germinal vesicle (nuclear) breakdown at 100 uM after overnight incubation", "type": "functional, cell-based", "outline": "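Oocytes (20 per well) pre-treated overnight with compound (100 μM final, DMSO) or DMSO vehicle, then stimulated with 2 μg/ml progesterone. GVBD (animal-pole white spot) scored at the time 50% of DMSO controls reach GVBD. Rate relative to control: 1.0 means no difference, above 1.0 acceleration, below 1.0 delay, 0.0 no maturation. Differences over 20% followed up.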"}, "[2]": {"assay": "Anticancer activity against human RPMI8226 cells assessed as growth inhibition at 10^-5 M", "type": "functional", "conditions": "RPMI-8226, read-out: GI", "outline": "(§1)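 NCI-60 human tumour cell line panel screened at a single concentration of 10^-5 M; value is percent growth inhibition relative to untreated growth.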"}, "Xenopus [3]": {"test_system": "Xenopus", "assay": "Induction of progesterone-independent of MPF activation in immature stage VI Xenopus oocyte by Western blot analysis", "outline": "(§2)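 Oocytes treated with DMSO or compound without progesterone, harvested when 50% of treated oocytes completed GVBD, sorted by GVBD status. Lysates run on 10% gel and blotted with phospho-MAPK Thr202/Tyr204 and phospho-Cdc2 Tyr15 antibodies (1:1000), with tubulin as loading control. MPF activation read as Cdc2 dephosphorylation.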"}, "CCRF-CEM": {"test_system": "CCRF-CEM", "assay": "Anticancer activity against human CCRF-CEM cells assessed as growth inhibition at 10^-5 M", "type": "functional", "conditions": "read-out: GI", "outline": "as §1"}, "Oocyte [4]": {"test_system": "Oocyte", "assay": "Induction of immature stage VI Xenopus oocyte maturation assessed as stimulation of progesterone-mediated maturation measured as germinal vesicle (nuclear) breakdown after overnight incubation", "type": "functional, cell-based", "conditions": "Xenopus laevis"}, "HL-60(TB)": {"test_system": "HL-60(TB)", "assay": "Anticancer activity against human HL-60(TB) cells assessed as growth inhibition at 10^-5 M", "type": "functional", "conditions": "read-out: GI", "outline": "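NCI 60 panel initial screen at a single concentration of 10^-5 M. Value is reported as percent growth inhibition of the cell line.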"}, "K562": {"test_system": "K562", "assay": "Anticancer activity against human K562 cells assessed as growth inhibition at 10^-5 M", "type": "functional", "conditions": "read-out: GI", "outline": "as §1"}, "MCF7": {"test_system": "MCF7", "assay": "Anticancer activity against human MCF7 cells assessed as growth inhibition at 10^-5 M", "type": "functional", "conditions": "read-out: GI", "outline": "as §1"}, "Oocyte [5]": {"test_system": "Oocyte", "assay": "Induction of immature stage VI Xenopus oocyte maturation assessed as spontaneous maturation measured as germinal vesicle (nuclear) breakdown at 100 uM after overnight incubation", "type": "functional, cell-based", "outline": "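Isolated Xenopus oocytes (20 per well) incubated overnight with compound in DMSO at 100 μM final, no progesterone. The next morning, GVBD is scored as a white spot at the animal pole. Rate is expressed relative to DMSO controls, where 2.0 means spontaneous maturation.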"}, "Xenopus [6]": {"test_system": "Xenopus", "assay": "Induction of progesterone-independent of MAPK activation in immature stage VI Xenopus oocyte by Western blot analysis", "outline": "as §2"}, "[7]": {"assay": "Anticancer activity against human PC3 cells assessed as growth inhibition at 10^-5 M", "type": "functional", "conditions": "PC-3, read-out: GI", "outline": "as §1"}, "[8]": {"assay": "Anticancer activity against human MOLT4 cells assessed as growth inhibition at 10^-5 M", "type": "functional", "conditions": "MOLT-4, read-out: GI", "outline": "as §1"}}, "note": "Active and inactive are the calls of the source. No cut-off for these calls is given here.", "data": [{"molecule": "C[C@@]12CC/C=C(/CO)CC[C@@H]3/C(=C\\c4ncc[nH]4)C(=O)O[C@@H]3[C@@H]1O2", "values": [{"measurement": "Activity", "setting": "Oocyte [1]", "result": "Active"}]}, {"molecule": "C[C@@]12CC/C=C(/CO)CC[C@@H]3/C(=C\\c4cccc(C(F)(F)F)c4)C(=O)O[C@@H]3[C@@H]1O2", "values": [{"measurement": "Activity", "setting": "Oocyte [1]", "result": "Active"}]}, {"molecule": "C[C@@]12CC/C=C(/CO)CC[C@@H]3/C(=C\\c4ccc(N)cc4)C(=O)O[C@@H]3[C@@H]1O2", "values": [{"measurement": "Activity", "setting": "Oocyte [1]", "result": "Active"}]}, {"molecule": "C[C@@]12CC/C=C(/CO)CC[C@@H]3/C(=C\\c4cccs4)C(=O)O[C@@H]3[C@@H]1O2", "values": [{"measurement": "Activity", "setting": "Oocyte [1]", "result": "Active"}]}, {"molecule": "C/C1=C\\CC[C@@]2(C)O[C@@H]2[C@H]2OC(=O)/C(=C/c3ccccc3Br)[C@@H]2CC1", "values": [{"measurement": "inhibition of growth at 10 µM", "setting": "[2]", "result": 21.3, "unit": "%"}, {"measurement": "Activity", "setting": "Xenopus [3]", "result": "Active"}, {"measurement": "inhibition of growth at 10 µM", "setting": "CCRF-CEM", "result": 22.3, "unit": "%"}, {"measurement": "EC50", "setting": "Oocyte [4]", "result": 6, "unit": "µM"}, {"measurement": "inhibition of growth at 10 µM", "setting": "HL-60(TB)", "result": 34.1, "unit": "%"}, {"measurement": "inhibition of growth at 10 µM", "setting": "K562", "result": 28.1, "unit": "%"}, {"measurement": "inhibition of growth at 10 µM", "setting": "MCF7", "result": 24.3, "unit": "%"}, {"measurement": "Activity", "setting": "Oocyte [5]", "result": "Active"}, {"measurement": "Activity", "setting": "Xenopus [6]", "result": "Active"}, {"measurement": "inhibition of growth at 10 µM", "setting": "[7]", "result": 42.3, "unit": "%"}, {"measurement": "inhibition of growth at 10 µM", "setting": "[8]", "result": 31.2, "unit": "%"}]}]}
